From ChEMBL document CHEMBL1156597, “Structure-activity relationship of kahalalide F synthetic analogues” (J Med Chem, 2008)

How the values were obtained:
DU-145 = assay: Cytotoxicity against human DU145 cells after 48 hrs by SRB assay; type: functional, cell-based; settings: Homo sapiens, DU-145, 48 h; for CC50: read-out: LC50 (the source's name)
Outline: (§1)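 Cells grown in RPMI 1640 with 10% FBS and penicillin/streptomycin at 37 °C and 5% CO₂, trypsinized, then seeded at 5 × 10³/well. After 18 h drug-free attachment, samples in DMSO/EtOH/PBS (0.5:0.5:99) were added for 48 h continuous exposure. Cells were fixed with cold TCA (1 h, 4 °C) and stained with SRB (10 min). Tris-solubilized stain read at 490 nm. Triplicate wells, mean ± SD; GI₅₀ derived.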

[1] = Cytotoxicity against human IGROV cells after 48 hrs by SRB assay; type: functional; settings: for CC50: read-out: LC50 (the source's name); outline: as §1
[2] = Cytotoxicity against human IGROV-ET cells after 48 hrs by SRB assay; type: functional; settings: for CC50: read-out: LC50 (the source's name); outline: as §1
SK-BR-3 = assay: Cytotoxicity against human SKBR3 cells after 48 hrs by SRB assay; type: functional; settings: SK-BR-3, 48 h; for CC50: read-out: LC50 (the source's name); outline: as §1
SK-MEL-28 = assay: Cytotoxicity against human SK-MEL-28 cells after 48 hrs by SRB assay; type: functional, cell-based; settings: Homo sapiens, SK-MEL-28, 48 h; for CC50: read-out: LC50 (the source's name); outline: as §1
A549 = assay: Cytotoxicity against human A549 cells after 48 hrs by SRB assay; type: functional, cell-based; settings: Homo sapiens, A549, 48 h; outline: as §1
K562 = assay: Cytotoxicity against human K562 cells after 48 hrs by SRB assay; type: functional; settings: K562, 48 h; for CC50: read-out: LC50 (the source's name); outline: as §1
PANC-1 = assay: Cytotoxicity against human PANC1 cells after 48 hrs by SRB assay; type: functional; settings: PANC-1, 48 h; for CC50: read-out: LC50 (the source's name); outline: as §1
HT-29 = assay: Cytotoxicity against human HT29 cells after 48 hrs by SRB assay; type: functional, cell-based; settings: Homo sapiens, HT-29, 48 h; for CC50: read-out: LC50 (the source's name); outline: as §1
LoVo [3] = assay: Cytotoxicity against human LoVo cells after 48 hrs by SRB assay; type: functional; settings: for CC50: read-out: LC50 (the source's name)
LoVo [4] = assay: Cytotoxicity against human doxorubicin resistant LoVo cells after 48 hrs by SRB assay; type: functional; settings: for CC50: read-out: LC50 (the source's name); outline: as §1
HeLa = assay: Cytotoxicity against human HeLa cells after 48 hrs by SRB assay; type: functional; settings: for CC50: read-out: LC50 (the source's name); outline: as §1
[5] = Cytotoxicity against human HeLa-APL cells after 48 hrs by SRB assay; type: functional; outline: as §1

Row | SMILES | GI50 (DU-145) [nM] | GI50 (DU-145; read-out: GI50) [nM] | CC50 (DU-145) [nM] | GI50 [1] [nM] | GI50 ([1]; read-out: GI50) [nM] | CC50 [1] [nM] | GI50 ([2]; read-out: GI50) [nM] | CC50 [2] [nM] | GI50 (SK-BR-3; read-out: GI50) [nM] | CC50 (SK-BR-3) [nM] | GI50 (SK-MEL-28; read-out: GI50) [nM] | CC50 (SK-MEL-28) [nM] | GI50 (A549) [nM] | LC50 (A549) [nM] | GI50 (A549; read-out: GI50) [nM] | CC50 (K562) [nM] | GI50 (PANC-1) [nM] | TGI (PANC-1) [nM] | CC50 (PANC-1) [nM] | CC50 (HT-29) [nM] | other results
1 | C/C=C1\NC(=O)[C@H](Cc2cccc(Cl)c2)NC(=O)[C@@H](C(C)C)NC(=O)[C@@H]([C@H](C)CC)NC(=O)[C@H](NC(=O)[C@H](NC(=O)[C@H](CCCN)NC(=O)[C@H]2CCCN2C(=O)[C@H](NC(=O)[C@@H](NC(=O)[C@@H](NC(=O)[C@H](NC(=O)CCCC(C)C)C(C)C)[C@@H](C)O)C(C)C)C(C)C)[C@H](C)CC)[C@H](C)OC(=O)[C@H](C(C)C)NC1=O | 173 | 100 | 305 | 44.7 | 41 | 48.5 | 71.2 | 163 | 49.6 | 48.3 | 183 | 738 | 429 | 911 | 194 | 1730 | 869 | 1700 | 1700 | 153 | TGI [2]: 97 nM; GI50 (SK-BR-3): 41.9 nM; GI50 (SK-MEL-28): 313 nM; GI50 (K562): 867 nM; TGI (K562): 1220 nM; GI50 (HT-29): 40.2 nM; TGI (HT-29): 42.5 nM; GI50 (LoVo [3]): 18.5 nM; TGI (LoVo [3]): 27.9 nM; CC50 (LoVo [3]): 69.1 nM; GI50 (LoVo [4]): 40.8 nM; TGI (LoVo [4]): 35.7 nM; CC50 (LoVo [4]): 340 nM; GI50 (HeLa): 98.3 nM; TGI (HeLa): 131 nM; CC50 (HeLa): 256 nM; GI50 [5]: 191 nM; LC50 (concentration giving 50% net cell kill) [5]: 275 nM; TGI [5]: 172 nM
2 | C/C=C1\NC(=O)[C@H](Cc2ccc(Cl)cc2)NC(=O)[C@@H](C(C)C)NC(=O)[C@@H]([C@H](C)CC)NC(=O)[C@H](NC(=O)[C@H](NC(=O)[C@H](CCCN)NC(=O)[C@H]2CCCN2C(=O)[C@H](NC(=O)[C@@H](NC(=O)[C@@H](NC(=O)[C@H](NC(=O)CCCC(C)C)C(C)C)[C@@H](C)O)C(C)C)C(C)C)[C@H](C)CC)[C@H](C)OC(=O)[C@H](C(C)C)NC1=O | 189 | 112 | 388 | 62.9 | 46.3 | 112 | 86.2 | 175 | 39.7 | 206 | 214 | 931 | 473 | 934 | 227 | 1690 | 1140 | 1700 | 1700 | 143 | GI50 [2]: 122 nM; GI50 (SK-BR-3): 38.6 nM; GI50 (SK-MEL-28): 393 nM; GI50 (K562): 696 nM; TGI (K562): 1090 nM; GI50 (HT-29): 36.5 nM; TGI (HT-29): 73.5 nM; GI50 (LoVo [3]): 21.6 nM; TGI (LoVo [3]): 55 nM; CC50 (LoVo [3]): 83.8 nM; GI50 (LoVo [4]): 57.1 nM; TGI (LoVo [4]): 44.9 nM; CC50 (LoVo [4]): 340 nM; GI50 (HeLa): 193 nM; TGI (HeLa): 184 nM; CC50 (HeLa): 362 nM; GI50 [5]: 215 nM; LC50 (concentration giving 50% net cell kill) [5]: 286 nM; TGI [5]: 186 nM
3 | C/C=C1\NC(=O)[C@H](Cc2ccc(OC)cc2)NC(=O)[C@@H](C(C)C)NC(=O)[C@@H]([C@H](C)CC)NC(=O)[C@H](NC(=O)[C@H](NC(=O)[C@H](CCCN)NC(=O)[C@H]2CCCN2C(=O)[C@H](NC(=O)[C@@H](NC(=O)[C@@H](NC(=O)[C@H](NC(=O)CC[C@@H](C)CC)C(C)C)[C@@H](C)O)C(C)C)C(C)C)[C@H](C)CC)[C@H](C)OC(=O)[C@H](C(C)C)NC1=O | 947 | 858 | 1060 | 502 | 442 | 581 | 295 | 465 | 283 | 824 | 1190 | 1280 | 557 | 6420 | 526 | 1890 | 3120 | 4340 | 1990 | 45.4 | GI50 [2]: 384 nM; TGI (SK-BR-3): 284 nM; TGI (SK-MEL-28): 1230 nM; GI50 (LoVo [3]): 320 nM; TGI (LoVo [3]): 285 nM; CC50 (LoVo [3]): 106 nM; GI50 (LoVo [4]): 237 nM; TGI (LoVo [4]): 214 nM; CC50 (LoVo [4]): 79.2 nM; GI50 (HeLa): 766 nM; TGI (HeLa): 848 nM; CC50 (HeLa): 943 nM; GI50 [5]: 1010 nM; LC50 (concentration giving 50% net cell kill) [5]: 1220 nM; TGI [5]: 1160 nM
4 | C/C=C1\NC(=O)[C@H](Cc2ccc(Cl)c(Cl)c2)NC(=O)[C@@H](C(C)C)NC(=O)[C@@H]([C@H](C)CC)NC(=O)[C@H](NC(=O)[C@H](NC(=O)[C@H](CCCN)NC(=O)[C@H]2CCCN2C(=O)[C@H](NC(=O)[C@@H](NC(=O)[C@@H](NC(=O)[C@H](NC(=O)CC[C@@H](C)CC)C(C)C)[C@@H](C)O)C(C)C)C(C)C)[C@H](C)CC)[C@H](C)OC(=O)[C@H](C(C)C)NC1=O | 370 | 266 | 734 | 329 | 383 | 567 | 246 | 539 | 283 | 1030 | 587 | 1210 | 206 | 6270 | 110 | 1850 | 2090 | 1950 | 1810 | 201 | GI50 [2]: 379 nM; TGI (SK-BR-3): 368 nM; GI50 (SK-MEL-28): 852 nM; GI50 (LoVo [3]): 426 nM; TGI (LoVo [3]): 451 nM; CC50 (LoVo [3]): 319 nM; GI50 (LoVo [4]): 299 nM; TGI (LoVo [4]): 248 nM; CC50 (LoVo [4]): 134 nM; GI50 (HeLa): 493 nM; TGI (HeLa): 813 nM; CC50 (HeLa): 1100 nM; GI50 [5]: 1020 nM; LC50 (concentration giving 50% net cell kill) [5]: 1140 nM; TGI [5]: 1080 nM
